Measurements from ChEMBL document CHEMBL4350961, “Discovery of Pyrrolo[3,2- d]pyrimidin-4-one Derivatives as a New Class of Potent and Cell-Active Inhibitors of P300/CBP-Associated Factor Bromodomain” (J Med Chem, 2019).
The source made the active and inactive calls. No cut-off for these calls is given here.

How the values were obtained:
[1] = biological target: Serine/threonine-protein kinase DCLK2 (Homo sapiens) (UniProt Q8N568); assay: Inhibition of recombinant human DCAMKL2 (376 to end residues) at 10 uM using KKLNRTLSFAEPG as substrate measured after 40 mins in presence of [gamma33P]ATP by scintillation counting method
Serine/threonine-protein kinase DCLK2 (Homo sapiens), sequence (Q8N568 whole entry): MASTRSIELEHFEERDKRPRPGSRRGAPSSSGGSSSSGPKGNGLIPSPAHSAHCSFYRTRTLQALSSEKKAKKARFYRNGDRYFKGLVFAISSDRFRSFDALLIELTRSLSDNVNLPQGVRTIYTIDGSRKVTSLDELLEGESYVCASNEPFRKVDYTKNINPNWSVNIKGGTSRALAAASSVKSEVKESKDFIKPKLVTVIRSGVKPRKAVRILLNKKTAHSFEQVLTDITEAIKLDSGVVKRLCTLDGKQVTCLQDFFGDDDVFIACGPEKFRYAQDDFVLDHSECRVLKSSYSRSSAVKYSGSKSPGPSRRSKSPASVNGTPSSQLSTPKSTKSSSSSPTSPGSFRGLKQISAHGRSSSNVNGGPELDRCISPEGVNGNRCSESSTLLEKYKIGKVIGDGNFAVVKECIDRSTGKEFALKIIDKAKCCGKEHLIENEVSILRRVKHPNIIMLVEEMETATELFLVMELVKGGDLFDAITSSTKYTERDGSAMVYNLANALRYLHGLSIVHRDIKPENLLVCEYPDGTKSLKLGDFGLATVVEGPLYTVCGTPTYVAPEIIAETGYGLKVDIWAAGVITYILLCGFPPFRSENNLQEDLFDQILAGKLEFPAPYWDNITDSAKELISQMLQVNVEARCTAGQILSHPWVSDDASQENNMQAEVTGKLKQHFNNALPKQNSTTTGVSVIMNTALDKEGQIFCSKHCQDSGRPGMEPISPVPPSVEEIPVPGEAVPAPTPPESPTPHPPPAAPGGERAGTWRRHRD

[2] = biological target: Macrophage colony-stimulating factor 1 receptor (Homo sapiens) (UniProt P07333); assay: Inhibition of recombinant human FMS (538 to end residues) at 10 uM using KKKSPGEYVNIEFG as substrate measured after 40 mins in presence of [gamma33P]ATP by scintillation counting method
Macrophage colony-stimulating factor 1 receptor (Homo sapiens), sequence (P07333 whole entry): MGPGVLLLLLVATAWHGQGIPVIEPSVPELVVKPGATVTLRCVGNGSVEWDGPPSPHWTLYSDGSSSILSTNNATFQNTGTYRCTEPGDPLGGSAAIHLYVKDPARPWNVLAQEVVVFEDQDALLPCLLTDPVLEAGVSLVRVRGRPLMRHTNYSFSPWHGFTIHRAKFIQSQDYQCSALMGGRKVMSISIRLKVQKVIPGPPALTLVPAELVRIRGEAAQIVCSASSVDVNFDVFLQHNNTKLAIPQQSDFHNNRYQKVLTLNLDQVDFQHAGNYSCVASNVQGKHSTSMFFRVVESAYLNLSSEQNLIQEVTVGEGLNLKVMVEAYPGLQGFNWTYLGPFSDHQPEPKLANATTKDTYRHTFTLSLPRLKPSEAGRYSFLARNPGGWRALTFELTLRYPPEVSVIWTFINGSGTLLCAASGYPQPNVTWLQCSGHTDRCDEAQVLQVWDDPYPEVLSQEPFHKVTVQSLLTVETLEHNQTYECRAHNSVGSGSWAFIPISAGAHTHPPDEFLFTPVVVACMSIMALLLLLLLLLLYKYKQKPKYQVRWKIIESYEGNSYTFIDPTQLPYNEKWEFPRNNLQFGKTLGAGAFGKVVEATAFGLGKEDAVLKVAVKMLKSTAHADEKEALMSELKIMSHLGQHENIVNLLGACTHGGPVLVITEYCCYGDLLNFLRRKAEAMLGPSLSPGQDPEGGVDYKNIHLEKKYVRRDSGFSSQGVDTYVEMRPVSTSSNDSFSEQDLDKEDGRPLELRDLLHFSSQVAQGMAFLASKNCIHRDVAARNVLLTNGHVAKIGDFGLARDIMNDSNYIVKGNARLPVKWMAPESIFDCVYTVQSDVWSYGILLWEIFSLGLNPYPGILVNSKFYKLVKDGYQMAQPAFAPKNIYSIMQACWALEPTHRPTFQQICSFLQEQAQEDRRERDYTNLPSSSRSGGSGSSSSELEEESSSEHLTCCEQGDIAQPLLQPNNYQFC

[3] = biological target: MAP/microtubule affinity-regulating kinase 3 (Homo sapiens) (UniProt P27448); assay: Inhibition of recombinant full-length human MARK3 at 10 uM using KKKVSRSGLYRSPSMPENLNRPR as substrate measured after 40 mins in presence of [gamma33P]ATP by scintillation counting method
[4] = biological target: Receptor-interacting serine/threonine-protein kinase 2 (Homo sapiens) (UniProt O43353); assay: Inhibition of human RIPK2 (1 to 299 residues) using myelin basic protein as substrate measured after 120 mins in presence of [gamma33P]ATP by scintillation counting method
Receptor-interacting serine/threonine-protein kinase 2 (Homo sapiens), sequence (O43353 whole entry, the tested form may be a part): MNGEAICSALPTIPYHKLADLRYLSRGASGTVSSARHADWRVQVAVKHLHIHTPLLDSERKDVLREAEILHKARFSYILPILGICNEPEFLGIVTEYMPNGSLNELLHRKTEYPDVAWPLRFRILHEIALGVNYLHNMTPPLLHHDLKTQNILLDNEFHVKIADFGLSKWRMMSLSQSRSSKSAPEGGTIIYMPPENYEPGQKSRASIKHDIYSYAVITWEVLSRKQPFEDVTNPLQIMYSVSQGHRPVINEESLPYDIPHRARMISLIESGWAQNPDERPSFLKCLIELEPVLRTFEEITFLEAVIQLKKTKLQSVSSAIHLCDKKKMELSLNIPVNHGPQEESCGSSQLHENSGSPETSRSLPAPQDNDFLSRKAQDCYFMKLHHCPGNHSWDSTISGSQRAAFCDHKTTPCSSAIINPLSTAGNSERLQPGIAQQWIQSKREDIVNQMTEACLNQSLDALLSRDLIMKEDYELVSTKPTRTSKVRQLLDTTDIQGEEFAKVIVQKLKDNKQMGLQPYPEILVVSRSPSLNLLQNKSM
Outline: (§1)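 Kinase panel of 422 kinases screened by Eurofins KinaseProfiler at a single test-compound concentration of 10 µM.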

[5] = Clearance in human liver microsomes at 1 uM in presence of NADPH by LC-MS analysis; assay type: ADME, Microsome; details: read-out: CLH
Outline: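 Compound at 1 μM with 0.5 mg/mL human liver microsomes and 1 mM NADPH; sampled at 0, 5, 15, 30 and 45 min, stopped with acetonitrile, then centrifuged.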

[6] = biological target: Calcium/calmodulin-dependent protein kinase type II subunit delta (Homo sapiens) (UniProt Q13557); assay: Inhibition of recombinant full-length human CaMK2delta at 10 uM using calmodulin as substrate measured after 40 mins in presence of [gamma33P]ATP by scintillation counting method
[7] = biological target: TRAF2 and NCK-interacting protein kinase (Homo sapiens) (UniProt Q9UKE5); assay: Inhibition of human TNIK (1 to 367 residues) using RLGRDKYKTLRQIRQ as substrate measured after 40 mins in presence of [gamma33P]ATP by scintillation counting method
[8] = biological target: Tyrosine-protein kinase TXK (Homo sapiens) (UniProt P42681); assay: Inhibition of human Txk (256 to end residues) using GEEPLYWSFPAKKK as substrate measured after 40 mins in presence of [gamma33P]ATP by scintillation counting method
[9] = biological target: Tyrosine-protein kinase Lck (Homo sapiens) (UniProt P06239); assay: Inhibition of recombinant full-length human Lck at 10 uM using KVEKIGEGTYGVV as substrate measured after 40 mins in presence of [gamma33P]ATP by scintillation counting method
Tyrosine-protein kinase Lck (Homo sapiens), sequence (P06239 2-509 limits assumed): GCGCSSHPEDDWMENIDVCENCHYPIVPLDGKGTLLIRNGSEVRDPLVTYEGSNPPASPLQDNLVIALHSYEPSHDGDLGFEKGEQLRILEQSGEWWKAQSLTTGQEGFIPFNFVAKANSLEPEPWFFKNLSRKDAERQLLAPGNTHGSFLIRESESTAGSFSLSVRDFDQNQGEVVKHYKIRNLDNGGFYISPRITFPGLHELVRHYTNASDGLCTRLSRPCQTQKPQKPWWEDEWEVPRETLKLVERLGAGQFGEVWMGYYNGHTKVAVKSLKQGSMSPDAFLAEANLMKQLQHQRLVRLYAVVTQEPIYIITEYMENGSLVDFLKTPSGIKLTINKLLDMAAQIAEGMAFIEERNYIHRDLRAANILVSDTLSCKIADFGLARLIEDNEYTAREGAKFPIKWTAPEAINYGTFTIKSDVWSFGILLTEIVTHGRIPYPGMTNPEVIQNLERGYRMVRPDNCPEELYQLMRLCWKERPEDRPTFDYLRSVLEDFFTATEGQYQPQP

[10] = biological target: Myosin light chain kinase 2, skeletal/cardiac muscle (Homo sapiens) (UniProt Q9H1R3); assay: Inhibition of recombinant full-length human MYLK2 at 10 uM using KKLNRTLSFAEPG as substrate measured after 40 mins in presence of [gamma33P]ATP by scintillation counting method
[11] = biological target: Calcium/calmodulin-dependent protein kinase kinase 1 (Homo sapiens) (UniProt Q8N5S9); assay: Inhibition of recombinant full-length human CAMKk1 at 10 uM using calmodulin as substrate measured after 40 mins in presence of [gamma33P]ATP by scintillation counting method
[12] = biological target: Eukaryotic translation initiation factor 2-alpha kinase 1 (Homo sapiens) (UniProt Q9BQI3); assay: Inhibition of recombinant human HRI (140 to end residues) at 10 uM using RSRSRSRSRSRSRSR as substrate measured after 120 mins in presence of [gamma33P]ATP by scintillation counting method
[13] = biological target: Serine/threonine-protein kinase/endoribonuclease IRE1 (Homo sapiens) (UniProt O75460); assay: Inhibition of recombinant human IRE1 (465 to end residues) at 10 uM using myelin basic protein as substrate measured after 40 mins in presence of [gamma33P]ATP by scintillation counting method
[14] = biological target: Leukocyte tyrosine kinase receptor (Homo sapiens) (UniProt P29376); assay: Inhibition of recombinant human LTK (450 to end residues) at 10 uM using GEEPLYWSFPAKKK as substrate measured after 40 mins in presence of [gamma33P]ATP by scintillation counting method
[15] = test system: Ribosomal protein S6 kinase beta-1 (Homo sapiens), P23443 [T412E]; assay: Inhibition of recombinant human p70S6K T412E mutant (1 to 421 residues) at 10 uM using KKRNRTLTV as substrate measured after 40 mins in presence of [gamma33P]ATP by scintillation counting method
[16] = biological target: Tyrosine-protein kinase receptor TYRO3 (Homo sapiens) (UniProt Q06418); assay: Inhibition of human RSE (451 to end residues) using KVEKIGEGTYGVVYK as substrate measured after 40 mins in presence of [gamma33P]ATP by scintillation counting method; outline: as §1
[17] = biological target: Mitogen-activated protein kinase kinase kinase 9 (Homo sapiens) (UniProt P80192); assay: Inhibition of recombinant human MLK1 (134 to 414 residues) at 10 uM using casein as substrate measured after 40 mins in presence of [gamma33P]ATP by scintillation counting method
Mitogen-activated protein kinase kinase kinase 9 (Homo sapiens), sequence (P80192 whole entry, looked up, the tested form may be a part): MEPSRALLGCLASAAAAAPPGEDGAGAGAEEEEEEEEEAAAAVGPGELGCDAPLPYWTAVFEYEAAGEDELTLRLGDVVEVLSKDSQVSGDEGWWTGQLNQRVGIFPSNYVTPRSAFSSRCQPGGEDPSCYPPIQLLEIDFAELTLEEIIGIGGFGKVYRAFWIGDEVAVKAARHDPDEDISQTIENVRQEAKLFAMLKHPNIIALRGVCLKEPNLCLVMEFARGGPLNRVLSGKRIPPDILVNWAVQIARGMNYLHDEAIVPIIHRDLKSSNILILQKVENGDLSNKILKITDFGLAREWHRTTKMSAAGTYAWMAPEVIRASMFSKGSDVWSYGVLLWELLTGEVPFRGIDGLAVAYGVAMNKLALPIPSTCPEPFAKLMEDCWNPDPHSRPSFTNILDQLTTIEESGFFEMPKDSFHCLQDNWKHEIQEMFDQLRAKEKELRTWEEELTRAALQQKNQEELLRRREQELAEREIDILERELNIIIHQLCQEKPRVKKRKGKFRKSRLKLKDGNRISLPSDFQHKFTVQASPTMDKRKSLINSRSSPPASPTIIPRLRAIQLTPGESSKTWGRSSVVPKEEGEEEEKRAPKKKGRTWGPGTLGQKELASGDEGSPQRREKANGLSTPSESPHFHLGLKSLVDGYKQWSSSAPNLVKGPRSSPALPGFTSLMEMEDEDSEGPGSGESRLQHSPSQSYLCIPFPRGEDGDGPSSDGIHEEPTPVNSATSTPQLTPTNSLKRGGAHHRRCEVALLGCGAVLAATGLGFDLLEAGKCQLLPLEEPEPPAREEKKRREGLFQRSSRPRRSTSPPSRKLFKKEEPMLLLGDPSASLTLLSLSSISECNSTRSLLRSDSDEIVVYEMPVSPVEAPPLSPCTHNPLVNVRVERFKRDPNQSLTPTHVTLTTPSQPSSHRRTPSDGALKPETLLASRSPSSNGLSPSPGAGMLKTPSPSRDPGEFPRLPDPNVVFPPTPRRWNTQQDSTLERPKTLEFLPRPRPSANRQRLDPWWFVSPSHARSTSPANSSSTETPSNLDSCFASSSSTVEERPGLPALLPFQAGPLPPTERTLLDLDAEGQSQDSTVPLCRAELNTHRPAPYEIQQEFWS

[18] = biological target: Serine/threonine-protein kinase SIK1 (Homo sapiens) (UniProt P57059); assay: Inhibition of human SIK (1 to 281 residues) using AMARAASAAALARRR as substrate measured after 40 mins in presence of [gamma33P]ATP by scintillation counting method; outline: as §1
[19] = biological target: Vascular endothelial growth factor receptor 2 (Homo sapiens) (UniProt P35968); assay: Inhibition of recombinant human KDR (790 to end residues) at 10 uM using myelin basic protein substrate measured after 40 mins in presence of [gamma33P]ATP by scintillation counting method
Mus musculus = species: Mus musculus; assay: Inhibition of recombinant full-length mouse PI3K p110alpha/p65alpha (1 to 571 residues) at 10 uM using phosphatidylinositol-4, 5-bisphosphate as substrate measured after 40 mins by HTRF assay
[20] = biological target: Transcription intermediary factor 1-alpha (Homo sapiens) (UniProt O15164); assay: Binding affinity to human N-terminal His-tagged TRIM24 assessed as change in melting temperature at 10 uM by SYPRO orange dye-based fluorescence assay
Transcription intermediary factor 1-alpha (Homo sapiens), sequence (O15164 whole entry): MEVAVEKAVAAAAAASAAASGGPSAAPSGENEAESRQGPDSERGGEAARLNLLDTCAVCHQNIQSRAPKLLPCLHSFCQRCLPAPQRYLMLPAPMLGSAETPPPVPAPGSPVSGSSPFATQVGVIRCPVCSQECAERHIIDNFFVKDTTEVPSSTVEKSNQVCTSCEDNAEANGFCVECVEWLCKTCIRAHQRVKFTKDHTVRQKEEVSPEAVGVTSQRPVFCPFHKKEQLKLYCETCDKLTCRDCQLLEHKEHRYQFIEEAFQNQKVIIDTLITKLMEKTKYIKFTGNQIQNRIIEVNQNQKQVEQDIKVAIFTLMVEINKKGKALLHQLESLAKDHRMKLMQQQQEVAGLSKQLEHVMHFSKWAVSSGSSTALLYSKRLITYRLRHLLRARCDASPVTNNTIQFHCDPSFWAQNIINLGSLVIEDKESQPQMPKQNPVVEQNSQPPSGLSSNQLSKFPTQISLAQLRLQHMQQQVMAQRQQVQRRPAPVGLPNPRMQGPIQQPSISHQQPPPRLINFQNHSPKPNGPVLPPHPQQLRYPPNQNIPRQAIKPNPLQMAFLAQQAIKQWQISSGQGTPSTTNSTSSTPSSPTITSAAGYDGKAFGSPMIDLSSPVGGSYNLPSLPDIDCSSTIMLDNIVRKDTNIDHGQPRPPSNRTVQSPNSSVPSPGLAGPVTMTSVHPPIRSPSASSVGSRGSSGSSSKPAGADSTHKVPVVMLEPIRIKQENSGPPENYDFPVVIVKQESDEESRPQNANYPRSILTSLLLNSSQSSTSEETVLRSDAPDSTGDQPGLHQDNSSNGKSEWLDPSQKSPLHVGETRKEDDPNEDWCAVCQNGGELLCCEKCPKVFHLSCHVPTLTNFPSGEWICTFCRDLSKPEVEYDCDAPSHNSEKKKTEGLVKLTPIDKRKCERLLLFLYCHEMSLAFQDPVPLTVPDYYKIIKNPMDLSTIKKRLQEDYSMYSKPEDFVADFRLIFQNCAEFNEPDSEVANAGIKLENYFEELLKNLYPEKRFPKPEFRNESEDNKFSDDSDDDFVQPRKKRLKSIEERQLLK
Outline: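 Thermal shift with His-tagged human bromodomain at 2 μM final in 10 mM HEPES pH 7.5, 500 mM NaCl. Compound at 10 μM final with 0.1% DMSO; SYPRO Orange at 1:1000. Equilibrated 3 min at 25 °C, then heated from 25 to 95 °C at 1 °C/min. Melting temperature shift taken from fluorescence; at least duplicate.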

[21] = biological target: Bromodomain-containing protein 1 (Homo sapiens) (UniProt O95696); assay: Binding affinity to human partial length BRD1 (E556 to A688 residues) expressed in bacterial expression system at 1 uM by BROMOscan assay
Outline: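 BROMOscan bromodomain cross-screen run by an outside service, compound at 1 µM against 32 recombinant bromodomains. Binding given as percent of control.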

## CN1C[C@H](Nc2nc3cc[nH]c3c(=O)n2C)C[C@H](c2ccc3c(c2)OCCO3)C1
[1]
  inhibition: inactive
[2]
  inhibition: inactive
[3]
  inhibition: inactive
[4]
  inhibition: inactive
[5]
  CLint scaled at 1 µM: 45 mL/min/kg
[6]
  inhibition: inactive
[7]
  inhibition: inactive
[8]
  inhibition: inactive
[9]
  inhibition: inactive
[10]
  inhibition: inactive
[11]
  inhibition: inactive
[12]
  inhibition: inactive
[13]
  inhibition: inactive
[14]
  inhibition: inactive
[15]
  inhibition: inactive
[16]
  inhibition: inactive
[17]
  inhibition: inactive
[18]
  inhibition: inactive
[19]
  inhibition: inactive
Mus musculus
  inhibition: inactive
[20]
  ΔTm: -0.3 °C
[21]
  Activity: inactive
